Test results: ChEMBL document CHEMBL1154183, “Structure-based optimization of potent and selective inhibitors of the tyrosine kinase erythropoietin producing human hepatocellular carcinoma receptor B4 (EphB4)” (J Med Chem, 2009)

Columns and labels:
[1] = biological target: 3-phosphoinositide-dependent protein kinase 1 (Homo sapiens) (UniProt O15530); experiment: Inhibition of PDK1 assessed as remaining enzyme activity at 3 uM relative to DMSO
[2] = biological target: Ribosomal protein S6 kinase alpha-3 (Homo sapiens) (UniProt P51812); experiment: Inhibition of RSK2 assessed as remaining enzyme activity at 3 uM relative to DMSO
[3] = biological target: Serine/threonine-protein kinase 3 (Homo sapiens) (UniProt Q13188); experiment: Inhibition of MST2 assessed as remaining enzyme activity at 3 uM relative to DMSO
Method in brief: (§1)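 Radiometric kinase assay run robotically at room temperature for 30 min. Contained 10 mM magnesium acetate and [γ-33P]ATP (800 cpm/pmol) at 5, 20 or 50 μM, chosen per kinase to be at or below its ATP Km. Reactions were started with MgATP, stopped with orthophosphoric acid and spotted onto P81 filters. Result is mean % activity of duplicates at one inhibitor concentration versus DMSO control.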

[4] = biological target: MAP kinase-interacting serine/threonine-protein kinase 1 (Homo sapiens) (UniProt Q9BUB5); experiment: Inhibition of MNK1 assessed as remaining enzyme activity at 3 uM relative to DMSO
Method in brief: as §1

[5] = biological target: Dual specificity mitogen-activated protein kinase kinase 1 (Homo sapiens) (UniProt Q02750); experiment: Inhibition of MKK1 assessed as remaining enzyme activity at 3 uM relative to DMSO
Method in brief: as §1

[6] = biological target: Myosin light chain kinase, smooth muscle (Homo sapiens) (UniProt Q15746); experiment: Inhibition of SmMLCK assessed as remaining enzyme activity at 3 uM relative to DMSO
[7] = biological target: Inhibitor of nuclear factor kappa-B kinase subunit epsilon (Homo sapiens) (UniProt Q14164); experiment: Inhibition of IKKepsilon assessed as remaining enzyme activity at 3 uM relative to DMSO
Method in brief: (§2)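 Dundee kinase panel, radiometric: [γ-33P]ATP (800 cpm/pmol) at 5, 20 or 50 μM, at or below each kinase's ATP Km; 10 mM magnesium acetate; robotic, room temperature, 30 min. Reactions started with MgATP, stopped with orthophosphoric acid, spotted onto P81 filters. Inhibitor tested at a single concentration; mean % activity of duplicates relative to DMSO control.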

[8] = biological target: Cyclin-dependent kinase 2 (Homo sapiens) (UniProt P24941); experiment: Inhibition of CDK2 assessed as remaining enzyme activity at 3 uM relative to DMSO
Method in brief: as §2

[9] = biological target: Rho-associated protein kinase 2 (Homo sapiens) (UniProt O75116); experiment: Inhibition of ROCK2 assessed as remaining enzyme activity at 3 uM relative to DMSO
[10] = Inhibition of VEG-FR assessed as remaining enzyme activity at 3 uM relative to DMSO
[11] = biological target: Tyrosine-protein kinase Lyn (Homo sapiens) (UniProt P07948); experiment: Binding affinity to LYN assessed as percentage of kinase remaining bound to the bead at 1 uM by T7 phage display based binding assay
Method in brief: (§3)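 Competition binding assay run by a contract lab. Each kinase was expressed as a fusion to T7 phage, full-length for small kinases and catalytic domain for large ones. Phage were mixed with an immobilized known kinase inhibitor on streptavidin magnetic beads and with test compound at a single 1 μM. Kinase/phage still bound to the beads was quantified by qPCR and expressed as % of DMSO control.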

Ephrin type-A receptor 4 = Ephrin type-A receptor 4 (Homo sapiens, UniProt P54764); experiment: Inhibition of EphA4 by [gamma33-P]ATP based assay
Method in brief: (§4)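 Radiometric [γ-33P]ATP kinase assay against Eph kinases, following a protocol similar to the Mg-acetate/MgATP filter-binding method.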

[12] = biological target: Discoidin domain-containing receptor 2 (Homo sapiens) (UniProt Q16832); experiment: Binding affinity to DDR2 assessed as percentage of kinase remaining bound to the bead at 1 uM by T7 phage display based binding assay
Method in brief: as §3

[13] = biological target: Ribosomal protein S6 kinase alpha-5 (Homo sapiens) (UniProt O75582); experiment: Inhibition of MSK1 assessed as remaining enzyme activity at 1 uM relative to DMSO
Method in brief: (§5)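 Radiometric kinase assay run robotically at room temperature for 30 min, linear in time and enzyme. Conditions: 10 mM magnesium acetate, [γ-33P]ATP (800 cpm/pmol) at 5, 20 or 50 μM per kinase, at or below its ATP Km. Started with MgATP and stopped with orthophosphoric acid, then spotted on P81 filters. Reported as mean % activity of duplicates versus DMSO controls.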

[14] = biological target: Protein kinase C zeta type (Homo sapiens) (UniProt Q05513); experiment: Inhibition of PKCzeta assessed as remaining enzyme activity at 1 uM relative to DMSO
[15] = biological target: Tyrosine-protein kinase CSK (Homo sapiens) (UniProt P41240); experiment: Inhibition of CSK assessed as remaining enzyme activity at 1 uM relative to DMSO
Method in brief: as §2

[16] = biological target: Mitogen-activated protein kinase 12 (Homo sapiens) (UniProt P53778); experiment: Inhibition of p38-gamma assessed as remaining enzyme activity at 1 uM relative to DMSO
Ephrin type-A receptor 7 = Ephrin type-A receptor 7 (Homo sapiens, UniProt Q15375); experiment: Inhibition of EphA7 by [gamma33-P]ATP based assay
Method in brief: as §4

[17] = biological target: Maternal embryonic leucine zipper kinase (Homo sapiens) (UniProt Q14680); experiment: Inhibition of MELK assessed as remaining enzyme activity at 1 uM relative to DMSO
Method in brief: as §1

[18] = biological target: Ribosomal protein S6 kinase alpha-3 (Homo sapiens) (UniProt P51812); experiment: Inhibition of RSK2 assessed as remaining enzyme activity at 1 uM relative to DMSO
[19] = biological target: Serine/threonine-protein kinase TBK1 (Homo sapiens) (UniProt Q9UHD2); experiment: Inhibition of TBK1 assessed as remaining enzyme activity at 1 uM relative to DMSO
[20] = biological target: Serine/threonine-protein kinase 32B (Homo sapiens) (UniProt Q9NY57); experiment: Binding affinity to YANK2 assessed as percentage of kinase remaining bound to the bead at 1 uM by T7 phage display based binding assay
Method in brief: as §3

[21] = biological target: Receptor tyrosine-protein kinase erbB-3 (Homo sapiens) (UniProt P21860); experiment: Binding affinity to ERBB3 assessed as percentage of kinase remaining bound to the bead at 1 uM by T7 phage display based binding assay
Method in brief: as §3

[22] = biological target: Serine/threonine-protein kinase N2 (Homo sapiens) (UniProt Q16513); experiment: Inhibition of PRK2 assessed as remaining enzyme activity at 1 uM relative to DMSO
[23] = biological target: Cytoplasmic tyrosine-protein kinase BMX (Homo sapiens) (UniProt P51813); experiment: Binding affinity to BMX assessed as percentage of kinase remaining bound to the bead at 1 uM by T7 phage display based binding assay
Method in brief: as §3

[24] = biological target: Tyrosine-protein kinase Yes (Homo sapiens) (UniProt P07947); experiment: Inhibition of YES1 assessed as remaining enzyme activity at 1 uM relative to DMSO
[25] = biological target: Mitogen-activated protein kinase 3 (Homo sapiens) (UniProt P27361); experiment: Inhibition of ERK1 assessed as remaining enzyme activity at 1 uM relative to DMSO
Method in brief: as §5

[26] = biological target: Insulin receptor (Homo sapiens) (UniProt P06213); experiment: Inhibition of histidine-tagged IR assessed as remaining enzyme activity at 1 uM relative to DMSO
[27] = biological target: Tyrosine-protein kinase BTK (Homo sapiens) (UniProt Q06187); experiment: Inhibition of BTK assessed as remaining enzyme activity at 1 uM relative to DMSO
Method in brief: as §2

Sequence of Ribosomal protein S6 kinase alpha-3 (Homo sapiens) (P51812 whole entry): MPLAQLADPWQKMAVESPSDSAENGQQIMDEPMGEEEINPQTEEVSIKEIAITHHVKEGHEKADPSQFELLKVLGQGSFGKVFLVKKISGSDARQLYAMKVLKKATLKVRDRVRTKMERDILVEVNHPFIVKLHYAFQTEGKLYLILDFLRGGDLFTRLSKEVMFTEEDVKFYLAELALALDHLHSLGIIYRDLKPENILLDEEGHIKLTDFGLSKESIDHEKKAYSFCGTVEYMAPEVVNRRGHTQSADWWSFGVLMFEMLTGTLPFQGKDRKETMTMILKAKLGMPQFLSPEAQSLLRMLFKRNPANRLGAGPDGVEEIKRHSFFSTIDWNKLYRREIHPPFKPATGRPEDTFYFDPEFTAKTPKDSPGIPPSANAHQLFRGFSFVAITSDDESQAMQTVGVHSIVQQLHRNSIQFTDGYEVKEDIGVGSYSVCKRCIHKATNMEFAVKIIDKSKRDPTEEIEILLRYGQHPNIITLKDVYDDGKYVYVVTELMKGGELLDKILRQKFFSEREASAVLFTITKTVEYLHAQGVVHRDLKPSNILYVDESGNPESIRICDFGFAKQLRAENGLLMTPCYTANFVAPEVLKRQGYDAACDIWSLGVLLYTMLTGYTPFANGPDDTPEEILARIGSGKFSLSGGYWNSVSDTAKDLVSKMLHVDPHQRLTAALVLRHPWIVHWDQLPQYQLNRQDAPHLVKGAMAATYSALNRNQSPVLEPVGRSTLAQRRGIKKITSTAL
Sequence of 3-phosphoinositide-dependent protein kinase 1 (Homo sapiens) (O15530 whole entry, looked up): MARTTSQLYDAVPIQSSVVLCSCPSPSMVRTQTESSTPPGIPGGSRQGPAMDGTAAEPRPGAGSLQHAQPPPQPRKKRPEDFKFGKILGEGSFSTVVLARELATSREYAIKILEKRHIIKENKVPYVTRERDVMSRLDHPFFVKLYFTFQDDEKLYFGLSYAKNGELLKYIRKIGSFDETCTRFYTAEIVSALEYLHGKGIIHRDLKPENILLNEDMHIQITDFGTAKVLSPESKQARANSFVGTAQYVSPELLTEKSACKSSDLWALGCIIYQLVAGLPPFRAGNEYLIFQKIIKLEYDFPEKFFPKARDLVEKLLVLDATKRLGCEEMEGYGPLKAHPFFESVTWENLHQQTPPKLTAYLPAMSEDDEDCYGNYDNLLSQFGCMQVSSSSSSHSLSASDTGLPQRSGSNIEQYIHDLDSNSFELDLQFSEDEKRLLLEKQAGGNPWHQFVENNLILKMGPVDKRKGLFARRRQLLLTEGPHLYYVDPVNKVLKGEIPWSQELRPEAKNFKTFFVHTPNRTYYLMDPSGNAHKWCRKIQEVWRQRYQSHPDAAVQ
Sequence of Receptor tyrosine-protein kinase erbB-3 (Homo sapiens) (P21860 whole entry): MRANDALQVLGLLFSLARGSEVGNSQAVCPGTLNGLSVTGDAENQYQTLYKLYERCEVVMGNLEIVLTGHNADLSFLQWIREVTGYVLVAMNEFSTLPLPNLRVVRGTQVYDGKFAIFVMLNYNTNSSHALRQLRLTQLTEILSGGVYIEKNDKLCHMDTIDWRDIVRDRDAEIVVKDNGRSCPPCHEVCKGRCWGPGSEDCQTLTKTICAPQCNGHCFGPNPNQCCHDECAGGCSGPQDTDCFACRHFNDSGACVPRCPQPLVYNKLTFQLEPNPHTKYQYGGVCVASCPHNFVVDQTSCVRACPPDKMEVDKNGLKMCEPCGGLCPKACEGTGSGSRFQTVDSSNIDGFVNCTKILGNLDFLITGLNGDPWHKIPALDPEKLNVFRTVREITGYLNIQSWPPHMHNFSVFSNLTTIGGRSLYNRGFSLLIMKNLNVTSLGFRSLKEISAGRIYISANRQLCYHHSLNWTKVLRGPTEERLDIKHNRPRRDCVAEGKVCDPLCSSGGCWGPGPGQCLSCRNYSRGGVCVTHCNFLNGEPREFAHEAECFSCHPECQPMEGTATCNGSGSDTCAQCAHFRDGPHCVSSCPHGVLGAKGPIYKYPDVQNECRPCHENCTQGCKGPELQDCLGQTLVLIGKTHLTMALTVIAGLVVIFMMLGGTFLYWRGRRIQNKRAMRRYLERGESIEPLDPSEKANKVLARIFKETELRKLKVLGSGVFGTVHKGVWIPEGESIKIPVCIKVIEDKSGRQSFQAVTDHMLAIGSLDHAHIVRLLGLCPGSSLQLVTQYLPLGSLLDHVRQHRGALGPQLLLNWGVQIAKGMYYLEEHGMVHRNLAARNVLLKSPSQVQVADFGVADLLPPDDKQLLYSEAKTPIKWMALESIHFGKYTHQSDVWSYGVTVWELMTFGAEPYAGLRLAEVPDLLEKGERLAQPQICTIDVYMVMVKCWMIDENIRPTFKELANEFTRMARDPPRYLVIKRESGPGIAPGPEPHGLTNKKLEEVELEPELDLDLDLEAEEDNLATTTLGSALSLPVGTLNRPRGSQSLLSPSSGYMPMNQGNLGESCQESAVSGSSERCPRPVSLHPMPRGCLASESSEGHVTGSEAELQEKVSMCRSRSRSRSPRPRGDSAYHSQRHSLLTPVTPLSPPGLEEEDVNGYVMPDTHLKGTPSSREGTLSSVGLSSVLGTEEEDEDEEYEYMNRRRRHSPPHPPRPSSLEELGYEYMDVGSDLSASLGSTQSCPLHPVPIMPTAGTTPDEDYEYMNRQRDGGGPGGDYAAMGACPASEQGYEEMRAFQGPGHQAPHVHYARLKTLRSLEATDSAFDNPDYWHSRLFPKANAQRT
Sequence of Ephrin type-A receptor 7 (Q15375 whole entry): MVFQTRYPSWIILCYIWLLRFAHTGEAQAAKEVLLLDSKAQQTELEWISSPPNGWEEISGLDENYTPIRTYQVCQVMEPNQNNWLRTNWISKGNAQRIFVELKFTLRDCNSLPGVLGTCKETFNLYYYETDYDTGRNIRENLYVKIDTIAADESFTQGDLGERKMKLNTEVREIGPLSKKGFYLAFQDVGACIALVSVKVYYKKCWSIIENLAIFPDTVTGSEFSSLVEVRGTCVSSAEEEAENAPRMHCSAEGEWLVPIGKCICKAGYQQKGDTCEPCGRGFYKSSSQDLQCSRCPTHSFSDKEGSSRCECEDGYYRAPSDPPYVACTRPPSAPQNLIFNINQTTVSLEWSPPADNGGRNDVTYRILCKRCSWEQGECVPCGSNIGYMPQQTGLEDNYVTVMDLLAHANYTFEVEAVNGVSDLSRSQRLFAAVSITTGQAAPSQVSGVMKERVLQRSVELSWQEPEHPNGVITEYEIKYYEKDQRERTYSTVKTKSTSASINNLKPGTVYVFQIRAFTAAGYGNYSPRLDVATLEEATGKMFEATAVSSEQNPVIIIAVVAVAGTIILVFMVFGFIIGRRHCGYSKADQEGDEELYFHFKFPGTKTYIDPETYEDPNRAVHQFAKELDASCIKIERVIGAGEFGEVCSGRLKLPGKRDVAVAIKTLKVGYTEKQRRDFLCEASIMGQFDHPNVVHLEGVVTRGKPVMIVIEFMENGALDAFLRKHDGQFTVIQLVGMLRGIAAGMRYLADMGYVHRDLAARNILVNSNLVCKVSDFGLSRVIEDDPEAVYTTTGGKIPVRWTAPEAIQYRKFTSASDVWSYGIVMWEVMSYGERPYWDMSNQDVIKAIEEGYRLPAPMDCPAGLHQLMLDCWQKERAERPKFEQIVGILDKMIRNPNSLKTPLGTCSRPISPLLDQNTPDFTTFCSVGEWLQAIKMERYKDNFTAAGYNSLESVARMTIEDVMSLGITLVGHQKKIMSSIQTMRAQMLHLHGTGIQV
Sequence of Mitogen-activated protein kinase 12 (Homo sapiens) (P53778 whole entry): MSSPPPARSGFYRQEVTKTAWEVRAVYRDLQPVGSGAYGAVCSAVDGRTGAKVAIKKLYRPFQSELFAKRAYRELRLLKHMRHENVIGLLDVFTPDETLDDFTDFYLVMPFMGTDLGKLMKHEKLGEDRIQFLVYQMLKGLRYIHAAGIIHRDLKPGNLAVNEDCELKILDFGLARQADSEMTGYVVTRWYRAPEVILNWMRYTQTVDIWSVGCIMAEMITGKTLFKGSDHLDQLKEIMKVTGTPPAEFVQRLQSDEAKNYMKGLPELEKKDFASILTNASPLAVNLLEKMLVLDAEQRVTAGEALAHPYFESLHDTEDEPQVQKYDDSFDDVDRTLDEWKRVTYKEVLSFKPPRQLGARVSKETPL
Sequence of Ephrin type-A receptor 4 (P54764 whole entry): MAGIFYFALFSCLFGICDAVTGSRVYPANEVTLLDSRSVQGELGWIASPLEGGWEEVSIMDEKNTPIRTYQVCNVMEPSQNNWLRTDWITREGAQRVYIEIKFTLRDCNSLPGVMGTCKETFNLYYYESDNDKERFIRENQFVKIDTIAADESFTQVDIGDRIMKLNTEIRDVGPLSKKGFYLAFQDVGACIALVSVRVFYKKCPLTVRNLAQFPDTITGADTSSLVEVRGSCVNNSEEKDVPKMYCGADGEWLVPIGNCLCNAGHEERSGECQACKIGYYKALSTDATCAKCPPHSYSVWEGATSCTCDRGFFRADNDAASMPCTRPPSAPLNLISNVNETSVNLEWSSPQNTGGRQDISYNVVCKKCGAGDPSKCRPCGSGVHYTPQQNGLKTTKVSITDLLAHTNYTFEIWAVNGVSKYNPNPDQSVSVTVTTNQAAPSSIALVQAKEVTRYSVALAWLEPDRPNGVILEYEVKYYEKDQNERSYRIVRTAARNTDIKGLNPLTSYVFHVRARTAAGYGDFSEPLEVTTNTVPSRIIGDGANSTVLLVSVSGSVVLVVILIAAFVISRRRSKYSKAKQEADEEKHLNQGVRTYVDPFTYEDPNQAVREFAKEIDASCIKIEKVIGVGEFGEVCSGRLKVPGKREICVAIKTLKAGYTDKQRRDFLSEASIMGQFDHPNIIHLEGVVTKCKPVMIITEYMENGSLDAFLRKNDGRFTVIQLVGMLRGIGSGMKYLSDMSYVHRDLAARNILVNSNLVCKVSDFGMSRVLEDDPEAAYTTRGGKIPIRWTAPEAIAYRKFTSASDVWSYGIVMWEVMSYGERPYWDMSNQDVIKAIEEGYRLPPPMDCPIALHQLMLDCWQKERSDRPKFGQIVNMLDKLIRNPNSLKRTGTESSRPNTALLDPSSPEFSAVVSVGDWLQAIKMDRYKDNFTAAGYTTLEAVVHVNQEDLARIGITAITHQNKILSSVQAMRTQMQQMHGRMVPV

An Activity [1] of 109%, an Activity [2] of 105% and an Activity [3] of 95% were found for `COc1ccccc1-n1c(-c2ccccc2C)cn2c3c(=O)[nH]c(=O)n(C)c3nc12` in this work. The Activity [4] was 93%, the Activity [5] was 70% and the Activity [6] was 91%. The Activity [7] was 101%, the Activity [8] was 97% and the Activity [9] was 94%. For the same compound, the Activity [10] was 106%.
An Activity [11] of 0.4%, an IC50 (Ephrin type-A receptor 4) of 3.3 nM and an Activity [12] of 21% were found for `COc1ccccc1-n1c(-c2cc(O)ccc2C)cn2c3c(=O)[nH]c(=O)n(C)c3nc12` in this work. It also gave an Activity [13] of 95%, an Activity [14] of 95% and an Activity [15] of 31%. It also gave an Activity [16] of 84%, an IC50 (Ephrin type-A receptor 7) of 1120 nM and an Activity [17] of 80%. The Activity [18] was 104%, the Activity [19] was 89% and the Activity [20] was 89%. The Activity [21] was 78%, the Activity [22] was 93% and the Activity [23] was 55%. The Activity [24] was 3%, the Activity [25] was 96% and the Activity [26] was 104%. The Activity [27] was 33%.
